ChEMBL document CHEMBL3734716, “Labdane and Clerodane Diterpenoids from Colophospermum mopane” (2015)
≈ marks a conversion by molar mass, not a printed value. Calls of active or inactive are those of the source. No cut-off for these calls is given here.

Legend:
Enterococcus faecalis = experiment: Antibacterial activity against Enterococcus faecalis ATCC 29212 after 24 hrs using p-iodonitrotetrazolium violet dye; format: functional; settings: ATCC 29212, 24 h
Method in brief: (§1)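 Broth microdilution MIC. Compounds reconstituted in acetone at a 5 mg/mL starting concentration, then serially doubling-diluted in sterile distilled water. Inoculum approx. 1 × 10^6 CFU/mL. Plates sealed and incubated at 37 °C for 24 h. Growth read after adding p-iodonitrotetrazolium violet (0.4 mg/mL); purple-pink means growth. MIC taken as lowest concentration with no growth. Ciprofloxacin positive control (0.01 mg/mL); acetone solvent and culture controls.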

Klebsiella pneumoniae = experiment: Antibacterial activity against Klebsiella pneumoniae ATCC 13883 after 24 hrs using p-iodonitrotetrazolium violet dye; format: functional; settings: ATCC 13883, 24 h; method in brief: as §1
Staphylococcus aureus = experiment: Antibacterial activity against Staphylococcus aureus ATCC 25923 after 24 hrs using p-iodonitrotetrazolium violet dye; format: functional; settings: ATCC 25923, 24 h; method in brief: as §1
Escherichia coli = experiment: Antibacterial activity against Escherichia coli ATCC 8739 after 24 hrs using p-iodonitrotetrazolium violet dye; format: functional; settings: ATCC 8739, 24 h; method in brief: as §1
Homo sapiens = organism: Homo sapiens; experiment: Modulation of alpha1beta2gamma2S GABAA receptor (unknown origin) expressed in xenopus oocytes assessed as potentiation of GABA-induced chloride current by two-electrode voltage clamp method; format: cell-based

MIC (Enterococcus faecalis) [µg/mL]	MIC (Klebsiella pneumoniae) [µg/mL]	MIC (Staphylococcus aureus) [µg/mL]	MIC (Escherichia coli) [µg/mL]	Activity (Homo sapiens)	SMILES
62.5 (≈ 195 µM)	62.5 (≈ 195 µM)	62.5 (≈ 195 µM)	> 250	inactive	C/C(=C\C(=O)O)CC[C@]1(C)[C@@H](C)CC[C@]2(C)[C@H]1CC[C@H]1O[C@]12C
31.3 (≈ 103 µM)	93.8 (≈ 308 µM)	15.6 (≈ 51.2 µM)	15.6 (≈ 51.2 µM)	inactive	CC1=CCC[C@H]2[C@](C)(CC/C(C)=C/C(=O)O)[C@@H](C)CC[C@@]12C
125 (≈ 390 µM)	62.5 (≈ 195 µM)	125 (≈ 390 µM)	250 (≈ 780 µM)	inactive	C[C@H]1CC[C@H]2C(C)(C)CCC[C@]2(C)[C@@]1(O)CCC1=CC(=O)OC1
62.5 (≈ 196 µM)	62.5 (≈ 196 µM)	93.7 (≈ 294 µM)	125 (≈ 393 µM)	inactive	C[C@H]1CC=C2[C@@H](CC[C@@H](O)C2(C)C)[C@]1(C)CCC1=CC(=O)OC1
62.5 (≈ 195 µM)	625 (≈ 1950 µM)	62.5 (≈ 195 µM)	125 (≈ 390 µM)	inactive	C/C(=C\C(=O)O)CC[C@]1(C)[C@@H](C)CC[C@@]2(C)C(CO)=CCC[C@@H]12
62.5 (≈ 185 µM)	62.5 (≈ 185 µM)	125 (≈ 369 µM)	125 (≈ 369 µM)	inactive	C[C@H]1CC[C@H]2C(C)(C)[C@H](O)CC[C@]2(C)[C@@]12CC[C@](C)(CC(=O)O)O2
125 (≈ 388 µM)	46.9 (≈ 145 µM)	62.5 (≈ 194 µM)	125 (≈ 388 µM)	inactive	C[C@H]1CC[C@H]2C(C)(C)CCC[C@]2(C)[C@@]12CC[C@](C)(CC(=O)O)O2
125 (≈ 385 µM)	62.5 (≈ 193 µM)	93.7 (≈ 289 µM)	125 (≈ 385 µM)	inactive	C[C@H]1CC[C@H]2C(C)(C)[C@H](O)CC[C@]2(C)[C@@]12CC[C@@](C)(CCO)O2
125 (≈ 390 µM)	93.8 (≈ 293 µM)	62.5 (≈ 195 µM)	125 (≈ 390 µM)	inactive	C/C(=C\C(=O)O)CC[C@@]1(C)[C@H](C)CC[C@@]2(C)C(CO)=CCC[C@H]12 (relative stereo)
				inactive	C[C@@H]1CC[C@@]2(C)[C@H](CC[C@@H]3O[C@@]32C)[C@@]1(C)CCC1=CC(=O)OC1
62.5 (≈ 164 µM)	62.5 (≈ 164 µM)	125 (≈ 328 µM)	125 (≈ 328 µM)	inactive	CC(=O)O[C@@H]1CC[C@@]2(C)[C@@H](CC[C@H](C)[C@]23CC[C@](C)(CC(=O)O)O3)C1(C)C

SMILES	MIC (Enterococcus faecalis) [µg/mL]	MIC (Klebsiella pneumoniae) [µg/mL]	MIC (Staphylococcus aureus) [µg/mL]	MIC (Escherichia coli) [µg/mL]	Activity (Homo sapiens)
O=C(O)c1cn(C2CC2)c2cc(N3CCNCC3)c(F)cc2c1=O [CIPROFLOXACIN]	0.156 (≈ 0.471 µM)	0.078 (≈ 0.235 µM)	0.156 (≈ 0.471 µM)	0.156 (≈ 0.471 µM)	
